Experimental data reported in ChEMBL document CHEMBL4049443, “Discovery of 2-[[2-Ethyl-6-[4-[2-(3-hydroxyazetidin-1-yl)-2-oxoethyl]piperazin-1-yl]-8-methylimidazo[1,2-a]pyridin-3-yl]methylamino]-4-(4-fluorophenyl)thiazole-5-carbonitrile (GLPG1690), a First-in-Class Autotaxin Inhibitor Undergoing Clinical Evaluation for the Treatment of Idiopathic Pulmonary …” (J Med Chem, 2017).
Calls of active or inactive are those of the source. No cut-off for these calls is given here.

Experiments:
[1] = system: Mus musculus; test: In vivo inhibition of ATX in C57BL/6Rj mouse assessed as time for maximum reduction in LPA 18:2 at 3 mg/kg administered as single dose via oral gavage by LC-MS/MS analysis; type: functional
Outline: (§1)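 Same single-gavage mouse study (female C57BL/6Rj, PEG 200/MC 0.5% vehicle, n = 3, bled predose and at 1, 3, 6, 24 h); vehicle control group. Plasma (10 μL) precipitated with methanol containing LPA 17:0 internal standard. LPA 18:2 read by LC−MS/MS as peak-area ratio to LPA 17:0. % reduction = 100 − (LPA at time t / mean vehicle LPA at time t × 100).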

[2] = Tmax in C57BL/6Rj mouse at 30 mg/kg administered as single dose via oral gavage up to 24 hrs by LC-MS/MS analysis; type: ADME, organism-based; settings: in vivo
Outline: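 Female C57BL/6Rj mice, 4−5 weeks old, given one oral gavage in PEG 200/MC 0.5% (25/75, v/v) at 3 mg/mL; fasted. Intracardiac blood under isoflurane at 1, 3, 6 and 24 h, Li-heparin. Methanol precipitation, LC−MS/MS against eight-level calibration, LLOQ 4 ng/mL. Plasma levels averaged over three mice; noncompartmental analysis for tmax.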

[3] = molecular target: Autotaxin (Rattus norvegicus, UniProt Q64610); test: Inhibition of ATX in rat plasma assessed as reduction in LPA 18:2 production after 2 hrs by LC-MS/MS analysis
[4] = system: Mus musculus; test: In vivo inhibition of ATX in C57BL/6Rj mouse assessed as time for maximum reduction in LPA 18:2 at 30 mg/kg administered as single dose via oral gavage by LC-MS/MS analysis; type: functional; outline: as §1
[5] = Cmax in C57BL/6Rj mouse at 30 mg/kg administered as single dose via oral gavage up to 24 hrs by LC-MS/MS analysis; type: ADME, organism-based; design: dose 30 mg/kg, route oral; settings: in vivo
Outline: (§2)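 Female C57BL/6Rj mice, 4−5 weeks old, fasted, given one oral gavage in PEG 200/MC 0.5% (25/75 v/v) at 0.3, 1 or 3 mg/mL. Intracardiac blood under isoflurane at 1, 3, 6 and 24 h into Li-heparin; n = 3 per time point. Methanol precipitation, LC−MS/MS against an eight-level calibration curve (LLOQ 4 ng/mL).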

[6] = AUC (0 to 24 hrs) in C57BL/6Rj mouse at 10 mg/kg administered as single dose via oral gavage by LC-MS/MS analysis; type: ADME, organism-based; design: dose 10 mg/kg, time < 24 hr, route oral; settings: in vivo; outline: as §2
[7] = Plasma concentration in C57BL/6Rj mouse at 3 mg/kg administered as single dose via oral gavage after 24 hrs by LC-MS/MS analysis; type: ADME, organism-based; outline: as §2
[8] = Cmax in C57BL/6Rj mouse at 10 mg/kg administered as single dose via oral gavage up to 24 hrs by LC-MS/MS analysis; type: ADME, organism-based; design: dose 10 mg/kg, route oral; settings: in vivo; outline: as §2
[9] = system: Mus musculus; test: Anti-fibrotic activity in BML-induced pulmonary fibrosis C57BL/6 mouse model assessed as reduction in fibrotic thickening of aveolar/bronchial walls at 10 to 30 mg/kg, po administered bid with 7.5 hrs interval between 2 doses for 21 days relative to control; type: functional, organism-based
Outline: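 Male C57Bl/6 mice, 11 weeks at delivery, anesthetized and given intranasal bleomycin 30 μg/50 μL; PBS controls. Oral dosing twice daily, 7.5 h apart, 10 mL/kg, from challenge day for 21 days: test agent in PEG 200/0.5% MC, pirfenidone in 0.5% CMC, vehicle controls; 14−24 mice per group. Lungs stained by Mallory method, scored 1–5 (Matsuse-modified Ashcroft) as mean of 10 low-power fields; group median, Mann−Whitney.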

[10] = molecular target: Autotaxin (Mus musculus, UniProt Q9R1E6); test: Inhibition of ATX in mouse plasma assessed as reduction in LPA 18:2 production after 2 hrs by LC-MS/MS analysis
[11] = system: Mus musculus; test: Time at which plasma concentration reach in vitro mouse plasma IC50 in C57BL/6Rj mouse at 3 mg/kg, po administered as single dose via gavage
[12] = Apparent elimination half life in C57BL/6Rj mouse at 3 mg/kg administered as single dose via oral gavage up to 24 hrs by LC-MS/MS analysis; type: ADME, organism-based; settings: in vivo, read-out: betat1/2(app) (converted); outline: as §2
[13] = Apparent terminal half life in C57BL/6Rj mouse at 10 mg/kg administered as single dose via oral gavage up to 24 hrs by LC-MS/MS analysis; type: ADME, organism-based; settings: in vivo, read-out: betat1/2(app) (converted); outline: as §2
[14] = AUC (0 to 24 hrs) in C57BL/6Rj mouse at 3 mg/kg administered as single dose via oral gavage by LC-MS/MS analysis; type: ADME, organism-based; design: time < 24 hr, dose 3 mg/kg, route oral; settings: in vivo; outline: as §2
[15] = Plasma concentration in C57BL/6Rj mouse at 30 mg/kg administered as single dose via oral gavage after 24 hrs by LC-MS/MS analysis; type: ADME, organism-based; outline: as §2
[16] = system: Mus musculus; test: In vivo inhibition of ATX in C57BL/6Rj mouse assessed as reduction in LPA 18:2 level in plasma at 3 mg/kg administered as single dose via oral gavage by LC-MS/MS analysis; type: functional; outline: as §1
[17] = system: Mus musculus; test: In vivo inhibition of ATX in C57BL/6Rj mouse assessed as reduction in LPA 18:2 level in plasma at 10 mg/kg administered as single dose via oral gavage by LC-MS/MS analysis; type: functional; outline: as §1
[18] = system: Mus musculus; test: Dose normalized Cmax in C57BL/6Rj mouse at 30 mg/kg administered as single dose via oral gavage up to 24 hrs by LC-MS/MS analysis; type: ADME, organism-based; settings: in vivo; outline: as §2
[19] = system: Mus musculus; test: Dose normalized AUC (0 to 24 hrs) in C57BL/6Rj mouse at 30 mg/kg administered as single dose via oral gavage by LC-MS/MS analysis; type: ADME, organism-based; settings: in vivo; outline: as §2
[20] = system: Mus musculus; test: Anti-fibrotic activity in BML-induced pulmonary fibrosis C57BL/6 mouse model assessed as lung weight at 10 to 30 mg/kg, po administered bid with 7.5 hrs interval between 2 doses for 21 days relative to control; type: functional, organism-based
[21] = Oral bioavailability in rat at 5 mg/kg; type: ADME, organism-based; settings: in vivo
[22] = Plasma concentration C57BL/6Rj mouse at 10 mg/kg administered as single dose via oral gavage after 24 hrs by LC-MS/MS analysis; type: ADME, organism-based; outline: as §2
[23] = Cmax in C57BL/6Rj mouse at 3 mg/kg administered as single dose via oral gavage up to 24 hrs by LC-MS/MS analysis; type: ADME, organism-based; design: dose 3 mg/kg, route oral; settings: in vivo; outline: as §2
[24] = Tmax in C57BL/6Rj mouse at 10 mg/kg administered as single dose via oral gavage up to 24 hrs by LC-MS/MS analysis; type: ADME, organism-based; settings: in vivo; outline: as §2
[25] = Protein binding to mouse plasma; type: ADME, cell-free; settings: read-out: PPB
[26] = system: Mus musculus; test: Dose normalized Cmax in C57BL/6Rj mouse at 10 mg/kg administered as single dose via oral gavage up to 24 hrs by LC-MS/MS analysis; type: ADME, organism-based; settings: in vivo; outline: as §2
[27] = Oral bioavailability in mouse at 5 mg/kg; type: ADME, organism-based; settings: in vivo
[28] = Protein binding to dog plasma; type: ADME, cell-free, Canis lupus familiaris; settings: read-out: PPB
[29] = system: Mus musculus; test: In vivo inhibition of ATX in C57BL/6Rj mouse assessed as reduction in LPA 18:2 level in plasma at 30 mg/kg administered as single dose via oral gavage by LC-MS/MS analysis; type: functional; outline: as §1
[30] = Plasma clearance in rat at 1 mg/kg, iv; type: ADME, organism-based
[31] = Plasma clearance in mouse at 1 mg/kg, iv; type: ADME, organism-based

CCc1nc2c(C)cc(N3CCN(CC(=O)N4CC(O)C4)CC3)cn2c1N(C)c1nc(-c2ccc(F)cc2)c(C#N)s1 [ZIRITAXESTAT]
Time [1]: 3 h | Tmax [2]: 1 h | IC50 [3]: 542 nM | Time [4]: 3 h | Cmax [5]: 21400 ng/mL | AUC(0-t) at 24 h [6]: 20800 ng·h/mL | concentration at 24 h [7]: 1 ng/mL | Cmax [8]: 4360 ng/mL | Activity [9]: Active | IC50 [10]: 418 nM | Time [11]: 6 h | half-life [12]: 2.21 h | half-life [13]: 2.22 h | AUC(0-t) at 24 h [14]: 5550 ng·h/mL | concentration at 24 h [15]: 295 ng/mL | inhibition in vivo at 3 mg/kg [16]: 83.6% | inhibition in vivo at 10 mg/kg [17]: 90.9% | Cmax/dose [18]: 712 ng/mL/(mg/kg) | AUC/dose [19]: 3374 ng·h/mL/mg/kg | Activity [20]: Active | bioavailability [21]: 37% | concentration at 24 h [22]: 4 ng/mL | Cmax [23]: 1080 ng/mL | Tmax [24]: 1 h | fraction unbound [25]: < 0.01 | Cmax/dose [26]: 436 ng/mL/(mg/kg) | bioavailability [27]: 29% | fraction unbound [28]: < 0.01 | inhibition in vivo at 30 mg/kg [29]: 95.2% | clearance [30]: 11.5 mL/min/kg | clearance [31]: 3.83 mL/min/kg
